From ChEMBL document CHEMBL1145854, “Characteristics of selenazolidine prodrugs of selenocysteine: toxicity and glutathione peroxidase induction in V79 cells” (J Med Chem, 2003)

Assays:
Conditions in all cases: Cricetulus griseus
V79 [1] = experiment: Glutathione peroxidase activity in V79 cells at 100 uM expressed as fold induction of GPx activity to control value; format: cell-based
Summary of the method: (§1)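 V79 cells (5.0×10^5 per flask) adhered overnight, then exposed 48 h to compound in complete medium (pH 7–7.5), followed by 24 h in fresh medium. Cells were sonicated in Tris-HCl (50 mM, pH 7.5, EDTA, 2-mercaptoethanol) and centrifuged. Supernatant GPx was read as NADPH loss at 340 nm over 3 min with tert-butyl hydroperoxide, normalised to Bradford protein (N = 9), and given as fold over untreated control.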

V79 [2] = experiment: Cytotoxicity activity against V79 cells; format: functional, cell-based
Summary of the method: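 V79 cells kept in D-MEM with 10% Fetal Clone I serum at 37 °C, 5% CO2, then seeded in 96-well plates and allowed to adhere overnight. Exposed 2 days to compound (0–3000 µM, pH 7–7.5, in complete medium). Viability read by MTS (2 h, 490 nm), expressed as percent of untreated control. IC50 taken by regression of viability vs concentration.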

V79 [3] = experiment: Glutathione peroxidase activity in V79 cells at 20 uM expressed as fold induction of GPx activity to control value; format: cell-based; summary of the method: as §1

Which results are given for `O=[Se](=O)(O)O` [SODIUM SELENATE]?
Fold induction (V79 [1]): 1.9; IC50 (V79 [2]): 292 µM

Which results are given for `O=C1N[C@H](C(=O)O)C[Se]1`?
Fold induction (V79 [1]): 4.6; IC50 (V79 [2]): 451 µM

How did the Fold induction (V79 [3]) turn out when `N#C[Se]Cc1ccc(C[Se]C#N)cc1` was run?
The Fold induction was 1.5.

And the IC50 (V79 [2])?
The IC50 was 12 µM.

With `C[Se]CC[C@H](N)C(=O)O` [SELENOMETHIONINE] as the compound, how does the Fold induction (V79 [1]) read?
Its Fold induction is 1.8.

What about the IC50 (V79 [2]) of the same compound?
The IC50 was 267 µM.

What does the source list for `O=C1N[C@@H](C(=O)O)C[Se]1`?
Fold induction (V79 [1]): 1.4; IC50 (V79 [2]): > 3000 µM

For `CC1N[C@H](C(=O)O)C[Se]1` (some centres undefined), which Fold induction (V79 [1]) is on record?
Its Fold induction is 2.1.

What about the IC50 (V79 [2]) of the same compound?
Its IC50 is 79 µM.

`C[Se]C[C@H](N)C(=O)O` [METHYLSELENOCYSTEINE] was tested. Which Fold induction (V79 [1]) did it give?
The Fold induction was 1.5.

What about the IC50 (V79 [2]) of the same compound?
The IC50 was 472 µM.

What does the source list for `O=C(O)[C@@H]1C[Se]CN1`?
Fold induction (V79 [1]): 5.9; IC50 (V79 [2]): 317 µM

With `O=[Se](O)O` [SODIUM SELENITE] as the compound, how does the IC50 (V79 [2]) read?
Its IC50 is 17 µM.

For `CC1N[C@@H](C(=O)O)C[Se]1` (some centres undefined), which Fold induction (V79 [1]) is on record?
The Fold induction was 1.3.

And the IC50 (V79 [2])?
Its IC50 is 160 µM.
